Data from ChEMBL document CHEMBL5058577, “EUbOPEN Chemogenomics Library 2 (Multiplex)” (2022).

System: Fibroblast
Assay: Multiplex assay against human fibroblast
Type: toxicity, cell-based
Outline: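 Values for tubulin, mitochondrial-mass and membrane-permeability phenotypes are per cents of cells with healthy nuclei. These cells were identified by CellPathfinder machine-learning gating of live cells that had been stained at seeding with Hoechst33342, BioTracker Green Microtubule Cytoskeleton Dye, MitoTracker Red and Annexin V Alexa Fluor 680 and imaged on a CQ1 microscope at 37°C and 5% CO2 after compound addition. The gating first set Hoechst high-intensity objects apart from normal cells, then split normal cells into healthy, pyknosed or fragmented nuclei, and pyknosed cells into mitotic or apoptotic.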

[1] = 12 h, 1 µM, compound concentration 1 uM, replicate 1
[2] = 12 h, 1 µM, compound concentration 1 uM, replicate 2
[3] = 12 h, 10 µM, compound concentration 10 uM, replicate 1
[4] = 12 h, 10 µM, compound concentration 10 uM, replicate 2
[5] = 24 h, 1 µM, compound concentration 1 uM, replicate 1
[6] = 24 h, 1 µM, compound concentration 1 uM, replicate 2
[7] = 24 h, 10 µM, compound concentration 10 uM, replicate 1
[8] = 24 h, 10 µM, compound concentration 10 uM, replicate 2
[9] = 48 h, 1 µM, compound concentration 1 uM, replicate 1
[10] = 48 h, 1 µM, compound concentration 1 uM, replicate 2
[11] = 48 h, 10 µM, compound concentration 10 uM, replicate 1
[12] = 48 h, 10 µM, compound concentration 10 uM, replicate 2

CN1CCN2c3ncccc3Cc3ccccc3C2C1 (stereo not given) [MIRTAZAPINE]
Population Apoptotic (%) [1]: 44%
Population Fragmented Nuclei (%) [1]: 10%
Population Healthy Nuclei (%) [1]: 77%
Population Hoechst High Intensity Objects (%) [1]: 3%
Population Membrane Permeable-Phenotype (%) [1]: 0%
Population Mitochondria Different-Phenotype (%) [1]: 6%
Population Mitotic Cells (%) [1]: 56%
Population Normal (%) [1]: 96%
Population Pyknosed Nuclei (%) [1]: 12%
Population Tubulin-Different-Phenotype (%) [1]: 24%
Total Cell Count [1]: 213
Population Apoptotic (%) [2]: 33%
Population Fragmented Nuclei (%) [2]: 24%
Population Healthy Nuclei (%) [2]: 47%
Population Membrane Permeable-Phenotype (%) [2]: 4%
Population Mitochondria Different-Phenotype (%) [2]: 5%
Population Mitotic Cells (%) [2]: 66%
Population Pyknosed Nuclei (%) [2]: 27%
Population Tubulin-Different-Phenotype (%) [2]: 45%
Total Cell Count [2]: 156
Population Apoptotic (%) [3]: 44%
Population Fragmented Nuclei (%) [3]: 19%
Population Healthy Nuclei (%) [3]: 69%
Population Hoechst High Intensity Objects (%) [3]: 1%
Population Membrane Permeable-Phenotype (%) [3]: 0%
Population Mitochondria Different-Phenotype (%) [3]: 8%
Population Mitotic Cells (%) [3]: 55%
Population Normal (%) [3]: 98%
Population Pyknosed Nuclei (%) [3]: 10%
Population Tubulin-Different-Phenotype (%) [3]: 30%
Total Cell Count [3]: 168
Population Apoptotic (%) [4]: 28%
Population Fragmented Nuclei (%) [4]: 27%
Population Healthy Nuclei (%) [4]: 40%
Population Hoechst High Intensity Objects (%) [4]: 6%
Population Membrane Permeable-Phenotype (%) [4]: 16%
Population Mitochondria Different-Phenotype (%) [4]: 7%
Population Mitotic Cells (%) [4]: 71%
Population Normal (%) [4]: 93%
Population Pyknosed Nuclei (%) [4]: 32%
Population Tubulin-Different-Phenotype (%) [4]: 60%
Total Cell Count [4]: 140
Population Apoptotic (%) [5]: 47%
Population Fragmented Nuclei (%) [5]: 7%
Population Healthy Nuclei (%) [5]: 82%
Population Hoechst High Intensity Objects (%) [5]: 5%
Population Membrane Permeable-Phenotype (%) [5]: 0%
Population Mitochondria Different-Phenotype (%) [5]: 5%
Population Mitotic Cells (%) [5]: 52%
Population Normal (%) [5]: 94%
Population Pyknosed Nuclei (%) [5]: 10%
Population Tubulin-Different-Phenotype (%) [5]: 31%
Total Cell Count [5]: 201
Population Apoptotic (%) [6]: 48%
Population Fragmented Nuclei (%) [6]: 26%
Population Healthy Nuclei (%) [6]: 50%
Population Hoechst High Intensity Objects (%) [6]: 0%
Population Membrane Permeable-Phenotype (%) [6]: 10%
Population Mitochondria Different-Phenotype (%) [6]: 10%
Population Mitotic Cells (%) [6]: 51%
Population Normal (%) [6]: 99%
Population Pyknosed Nuclei (%) [6]: 23%
Population Tubulin-Different-Phenotype (%) [6]: 36%
Total Cell Count [6]: 153
Population Apoptotic (%) [7]: 50%
Population Fragmented Nuclei (%) [7]: 19%
Population Healthy Nuclei (%) [7]: 72%
Population Hoechst High Intensity Objects (%) [7]: 4%
Population Membrane Permeable-Phenotype (%) [7]: 0%
Population Mitochondria Different-Phenotype (%) [7]: 9%
Population Mitotic Cells (%) [7]: 50%
Population Normal (%) [7]: 95%
Population Pyknosed Nuclei (%) [7]: 7%
Population Tubulin-Different-Phenotype (%) [7]: 30%
Total Cell Count [7]: 186
Population Apoptotic (%) [8]: 46%
Population Fragmented Nuclei (%) [8]: 29%
Population Healthy Nuclei (%) [8]: 46%
Population Hoechst High Intensity Objects (%) [8]: 5%
Population Membrane Permeable-Phenotype (%) [8]: 15%
Population Mitochondria Different-Phenotype (%) [8]: 1%
Population Mitotic Cells (%) [8]: 53%
Population Normal (%) [8]: 94%
Population Pyknosed Nuclei (%) [8]: 23%
Population Tubulin-Different-Phenotype (%) [8]: 68%
Total Cell Count [8]: 136
Population Apoptotic (%) [9]: 60%
Population Fragmented Nuclei (%) [9]: 15%
Population Healthy Nuclei (%) [9]: 73%
Population Hoechst High Intensity Objects (%) [9]: 7%
Population Membrane Permeable-Phenotype (%) [9]: 0%
Population Mitochondria Different-Phenotype (%) [9]: 4%
Population Mitotic Cells (%) [9]: 39%
Population Normal (%) [9]: 92%
Population Pyknosed Nuclei (%) [9]: 11%
Population Tubulin-Different-Phenotype (%) [9]: 31%
Total Cell Count [9]: 213
Population Apoptotic (%) [10]: 50%
Population Fragmented Nuclei (%) [10]: 36%
Population Healthy Nuclei (%) [10]: 45%
Population Hoechst High Intensity Objects (%) [10]: 2%
Population Membrane Permeable-Phenotype (%) [10]: 11%
Population Mitochondria Different-Phenotype (%) [10]: 12%
Population Mitotic Cells (%) [10]: 50%
Population Normal (%) [10]: 97%
Population Pyknosed Nuclei (%) [10]: 17%
Population Tubulin-Different-Phenotype (%) [10]: 56%
Total Cell Count [10]: 161
Population Apoptotic (%) [11]: 66%
Population Fragmented Nuclei (%) [11]: 17%
Population Healthy Nuclei (%) [11]: 73%
Population Hoechst High Intensity Objects (%) [11]: 5%
Population Membrane Permeable-Phenotype (%) [11]: 0%
Population Mitochondria Different-Phenotype (%) [11]: 9%
Population Mitotic Cells (%) [11]: 33%
Population Normal (%) [11]: 94%
Population Pyknosed Nuclei (%) [11]: 9%
Population Tubulin-Different-Phenotype (%) [11]: 36%
Total Cell Count [11]: 176
Population Apoptotic (%) [12]: 33%
Population Fragmented Nuclei (%) [12]: 46%
Population Healthy Nuclei (%) [12]: 41%
Population Hoechst High Intensity Objects (%) [12]: 2%
Population Membrane Permeable-Phenotype (%) [12]: 8%
Population Mitochondria Different-Phenotype (%) [12]: 2%
Population Mitotic Cells (%) [12]: 66%
Population Normal (%) [12]: 97%
Population Pyknosed Nuclei (%) [12]: 12%
Population Tubulin-Different-Phenotype (%) [12]: 60%
Total Cell Count [12]: 120
